Experimental findings from publication PMC3472128 (Structure (London, England : 1993), 2012) are described below.

Experiment [1] has as its target four independent Nedd4L WW domains. The experiment can be described thus: ITC, Smad7 peptide vs independent Nedd4L WW domains. It is filed as binding, human. The settings on record: each of the four independent WW domains, values shown in Figure 1B only. For orientation: ITC needs no label: the signal is the heat of the interaction.
Experiment [2] has as its system three possible Nedd4L WW-WW pairs. The experiment can be described thus: ITC, Smad7 peptide vs Nedd4L WW-WW pairs. It counts as binding, human.
The next experiment concerns Nedd4L WW2-WW3 pair. The experiment can be described thus: ITC, Smad7 peptide vs Nedd4L WW2-WW3 pair. It counts as binding, human.
The test system of experiment [3] is Nedd4L WW2-WW3 mutant constructs (bind only one PY site). The experiment can be described thus: ITC, Smad7 peptide vs Nedd4L WW2-WW3 mutant constructs. The note with it: two WW2-WW3 mutant constructs that bind only one PY site. It is filed as binding, human.
A further experiment has as its system Nedd4L WW domains. The experiment can be described thus: ITC, preferred Nedd4L WW domain for Smad7 peptide. It is filed as binding, human.
Experiment [4] addresses Nedd4L WW2 domain Arg380Glu (Homo sapiens, UniProt Q96PU5, R400E). The experiment in a line: ITC, Smad7 peptide vs Nedd4L WW2 Arg380Glu. It counts as binding.
For experiment [5], the target named is Nedd4L WW2 domain Lys378Glu (Homo sapiens, UniProt Q96PU5, K398E). The experiment can be described thus: ITC, Smad7 peptide vs Nedd4L WW2 Lys378Glu. It counts as binding.
Experiment [6] concerns the target Nedd4L WW2 domain Lys378/Arg380 to Glu (Homo sapiens, UniProt Q96PU5, K398E/R400E). The experiment in a line: ITC, Smad7 peptide vs Nedd4L WW2 double mutant. It counts as binding.
In experiment [7] the target is T1, Smurf1 WW2 (Homo sapiens, UniProt Q9HCE7). The experiment in a line: ITC, Smad7 peptide vs Smurf1 WW2. It counts as binding.
Experiment [8] has as its system Smurf1 WW1. The experiment in a line: ITC, Smad7 peptide vs Smurf1 WW1. It is filed as binding, human.
For experiment [9], the target named is T2, Smurf1 WW1-WW2 (Homo sapiens, UniProt Q9HCE7).
T2 sequence (Q9HCE7 233-314 isoform Q9HCE7-2): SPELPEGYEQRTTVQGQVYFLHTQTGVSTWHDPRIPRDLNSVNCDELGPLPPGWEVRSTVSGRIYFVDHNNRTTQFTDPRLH
The experiment can be described thus: ITC, Smad7 peptide vs Smurf1 WW1-WW2 pair. It is filed as binding. The method in brief:
(§1)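 Nano ITC was run at 5, 15 and 25 °C, in Tris and in ammonium acetate at pH 7. Kd and stoichiometry come from fits. Each run was done at least three times with two protein expression batches.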

For another experiment, the system named is Smurf2 WW2. The experiment in a line: ITC, Smad7 peptide vs Smurf2 WW2. It is filed as binding, human.
The target in experiment [10] is T3, Smurf2 WW2-WW3 (Homo sapiens, UniProt Q9HAU4). The experiment in a line: ITC, Smad7 peptide vs Smurf2 WW2-WW3 pair. It counts as binding. The method in brief: as §1
For another experiment, the system named is Smurf1 WW1-WW2 Arg243Ala. The experiment in a line: ITC, Smad7 peptide vs Smurf1 WW1-WW2 Arg243Ala. It counts as binding, human.
A further experiment concerns Smurf1 WW1-WW2 Gln249Glu. The experiment can be described thus: ITC, Smad7 peptide vs Smurf1 WW1-WW2 Gln249Glu. It counts as binding, human.
Experiment [11] has as its system Smurf1 WW1-WW2 Gln247 and Gln249 to Glu. The experiment can be described thus: ITC, Smad7 peptide vs Smurf1 WW1-WW2 Gln247 and Gln249 to Glu. It counts as binding, human.
In a further experiment the test system is Smurf1 WW1-WW2 Arg243Glu. The experiment in a line: ITC, Smad7 peptide vs Smurf1 WW1-WW2 Arg243Glu. It is filed as binding, human.
For experiment [12], the target named is Smurf1 WW2 domain Arg295Glu (Homo sapiens, UniProt Q9HCE7, R321E). The experiment in a line: ITC, Smad7 peptide vs Smurf1 WW2 Arg295Glu. It counts as binding.
Another experiment concerns the target Smurf2 WW3 domain R312E (Homo sapiens, UniProt Q9HAU4, R312E). The experiment can be described thus: ITC, Smad7 peptide vs Smurf2 WW3 R312E. It counts as binding.
A further experiment addresses YAP WW1 domain (Homo sapiens, UniProt P46937). The experiment can be described thus: ITC, Smad7 peptide vs YAP WW1. It is filed as binding.
The next experiment deals with YAP WW2. The experiment can be described thus: ITC, Smad7 peptide vs YAP WW2. It counts as binding, human. The settings on record: 15°C, weaker than YAP WW1.
In a further experiment the target is YAP WW1-WW2 pair (Homo sapiens, UniProt P46937). The experiment in a line: ITC, YAP WW1-WW2 pair. It counts as binding.
Experiment [13] addresses T1, Smurf1 WW2. The experiment can be described thus: IM-MS, Smurf1 WW2 dimer population. It is filed as binding. The essentials: (§2)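 Traveling-wave ion mobility–mass spectrometry was run on the recombinant Smurf WW protein mixed with the Smad7 peptide. Monomer, dimer and trimer species carrying zero to three ligands were assigned by specific ionisation mass and characteristic drift time.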

For experiment [14], the system named is Smurf1 WW1. The experiment can be described thus: IM-MS, Smurf1 WW1 dimer population. It counts as binding, human. The essentials:
as §2

The target in experiment [15] is T2, Smurf1 WW1-WW2. The experiment can be described thus: IM-MS, complexes of Smurf1 WW1-WW2 with Smad7 peptide. It counts as binding. The note with it: protein concentrations used in ITC (30–50 μM).
Experiment [16] concerns the target T3, Smurf2 WW2-WW3. The experiment in a line: IM-MS, complexes of Smurf2 WW2-WW3 with Smad7 peptide. It counts as binding. The note with it: protein concentrations used in ITC (30–50 μM).
The subject of another experiment is Smurf1 WW1-WW2 pair. The experiment can be described thus: NMR, Smad7 peptide binding to Smurf1. Further details: species or system human. The note with it: triple resonance NMR; 285 K/298 K.
The subject of the next experiment is Smurf2. The experiment can be described thus: NMR, Smad7 peptide binding to Smurf2. On the set-up: species or system human. The settings on record: triple resonance NMR; 285 K/298 K.
In another experiment the test system is HA-YAP. The experiment can be described thus: Immunoprecipitation of Smad7 with HA-YAP in HEK293T cells. It counts as cell-based, human. The note with it: full-length Smad7 wild type or variants with HA-YAP. The essentials: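 HEK293T cells were transfected with epitope-tagged constructs (HA-YAP with full-length Smad7 wild type or variants) and treated where indicated with TGF-β1 at 100 pM. Lysates were immunoprecipitated with anti-Flag antibody, then immunoblotted with antibodies against the tags.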

“Also recorded” adds a separate entry of the source.

Chain of YAP WW1-WW2 pair (P46937 163-266 limits assumed): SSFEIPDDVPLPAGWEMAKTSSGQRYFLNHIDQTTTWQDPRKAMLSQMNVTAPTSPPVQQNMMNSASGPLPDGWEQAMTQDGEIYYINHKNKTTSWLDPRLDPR
T3 sequence (Q9HAU4 250-333 limits assumed): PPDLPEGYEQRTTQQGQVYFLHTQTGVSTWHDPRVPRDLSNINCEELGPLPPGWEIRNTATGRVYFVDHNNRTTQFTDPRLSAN
Chain of YAP WW1 domain (P46937 163-206): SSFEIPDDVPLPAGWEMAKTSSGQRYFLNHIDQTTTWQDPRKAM
Chain of Smurf1 WW2 domain Arg295Glu (Q9HCE7 303-340 R321E limits assumed): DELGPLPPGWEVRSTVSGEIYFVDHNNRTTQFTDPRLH
Chain of Nedd4L WW2 domain Lys378/Arg380 to Glu (Q96PU5 384-423 K398E/R400E): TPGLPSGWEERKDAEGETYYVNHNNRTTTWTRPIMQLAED
Chain of Nedd4L WW2 domain Lys378Glu (Q96PU5 384-423 K398E): as the sequence (Q96PU5 384-423 K398E/R400E) above, with E17R counted along it
Chain of Nedd4L WW2 domain Arg380Glu (Q96PU5 384-423 R400E): as the sequence (Q96PU5 384-423 K398E/R400E) above, with E15K counted along it
Chain of Smurf2 WW3 domain R312E (Q9HAU4 297-333 R312E limits assumed): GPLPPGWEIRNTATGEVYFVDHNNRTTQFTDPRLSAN

As a reminder, the Kd is the free concentration of one partner at which half of the binding sites on the other are occupied at equilibrium, for simple one-to-one binding. A lower Kd goes with tighter binding. Broadly, the stoichiometry N is a count of units in the complex or per binding partner. Turning to Ac-ELESPPPPYSRYPMD-NH2 [Smad7 peptide], the dissociation constants result in experiment [1] is recorded as “in the μM range”; in experiment [2] (three possible WW-WW pairs, values shown in Figure 1B only) it was “in the μM range”. Besides, in [2] (in vitro, versus single domains), the “effect of domain pairs on affinity” value is given as “does not increase the affinity in vitro”. The “stoichiometry (peptide per protein)” value in the experiment with Nedd4L WW2-WW3 pair is reported as “two equivalents of peptide per protein”. Besides, the peptide affinity result in experiment [3] is given as “close to those of the single domains”. In addition, the “preferred WW domain” value with Nedd4L WW domains is on record as “preferentially uses WW2”; at YAP WW1 domain (ITC, 15°C), “YAP WW1 domain preferentially binds”. For the same substance, the Kd was found to be 15.4 ± 3.5 µM in experiment [4]; 23.5 ± 1.5 µM in experiment [5]; 27.3 ± 2.2 µM in experiment [6]; 4.1 ± 0.6 µM at Smurf1 WW2 [7]; 1.7 ± 0.3 µM at Smurf1 WW1-WW2 [9] (affinity (KD), ITC, 15 °C, Tris buffer (Figure 1C), at least three times, two protein expression batches); 1.7 ± 0.3 µM on Smurf2 WW2-WW3 [10] (affinity (KD), ITC, 15 °C). Further, the equilibrium dissociation constant (Kd) in experiment [12] was determined as 48.6 ± 6.4 µM; on Smurf2 WW3 domain R312E, 34.2 ± 1.6 µM; at YAP WW1 domain, 6.9 ± 0.28 µM; at YAP WW1-WW2 pair it was 9.8 ± 0.9 µM. Moreover, the stoichiometry is recorded as 1 at Smurf1 WW2 [7] (ITC, independent WW2, 15 °C, Tris buffer); 0.7 on Smurf1 WW1-WW2 [9] (ITC, 15 °C, Tris buffer); less than 1 at Smurf1 WW1-WW2 [9] (ITC, all temperatures); less than 1 at Smurf2 WW2-WW3 [10] (ITC, all temperatures). The affinity entry in the experiment on Smurf1 WW1 [8] and in the experiment with Smurf2 WW2 was “very low affinity” throughout. Further, the “affinity increase due to the WW domain pair” value on Smurf1 WW1-WW2 [9] (pair versus Smurf1 WW2 at a given temperature) and at Smurf2 WW2-WW3 [10] (pair versus Smurf2 WW3 at a given temperature) was “about 2 fold” each time. For the same substance, the reduction of affinity in the experiment with Smurf1 WW1-WW2 Arg243Ala came out at 3 fold; in the experiment on Smurf1 WW1-WW2 Gln249Glu, 3 fold; in [11] it was 3 fold; in the experiment on Smurf1 WW1-WW2 Arg243Glu, 10 fold. For the same substance, in experiment [12] (R295E versus wild type), the “decrease of binding affinity” value is listed as “approximately 8 fold”. In addition, the “dissociation constant relative to WW1” value in the experiment with YAP WW2 is recorded as 9 fold. In addition, on YAP WW1-WW2 pair (ITC), the “affinity, WW1-WW2 pair versus independent WW1” value is reported as “binds slightly worse than the isolated WW1”. Besides, on YAP WW1-WW2 pair (ITC, 15°C), the “stoichiometry N” value is reported as 1. The “dimer population in the presence of peptide” value at Smurf1 WW2 [13] is listed as “reduced”; in the experiment with Smurf1 WW1 [14] it was “unaffected”. Further, the species detected entry at Smurf1 WW1-WW2 [15] is “monomeric complexes, protein dimers bound to only one ligand, dimers bound to two ligands and higher order species; also recorded: dimers with one or with two bound ligands and trimers”; on Smurf2 WW2-WW3 [16], “dimers with one or with two bound ligands and trimers”. For the same substance, the “WW domain used for interaction” value in the experiment with Smurf1 WW1-WW2 pair is on record as “using the WW2 domain”; with Smurf2, “the WW3 for Smurf2”.
As to “Smad7: full-length protein Smad7 (wild type), flag epitope-tagged, expressed in HEK293T”, the “binding to HA-YAP in immunoprecipitation” value in the experiment on HA-YAP was “binding is observed”.
